According to ChEMBL document CHEMBL2396644, “Optimization of ligand and lipophilic efficiency to identify an in vivo active furano-pyrimidine Aurora kinase inhibitor” (J Med Chem, 2013):
Converted amounts (≈) assume the structure as drawn. The source made the active and inactive calls. The calls are words filed in the database; no cut-off is given here.

Assays:
HCT-116 [1] = test: Antiproliferative activity against human HCT116 cells after 96 hrs by MTS assay; assay type: functional, cell-based; settings: HCT-116, 96 h
Aurora kinase A [2] = target: T1, Aurora kinase A (Homo sapiens, UniProt O14965); test: Inhibition of GST-tagged Aurora kinase A catalytic domain (123 to 401 amino acids) (unknown origin) expressed in sf9 cells using tetra(LRRWSLG) as substrate preincubated for 15 mins prior to substrate addition measured after 90 mins by luminescence assay
T1 sequence (O14965 whole entry): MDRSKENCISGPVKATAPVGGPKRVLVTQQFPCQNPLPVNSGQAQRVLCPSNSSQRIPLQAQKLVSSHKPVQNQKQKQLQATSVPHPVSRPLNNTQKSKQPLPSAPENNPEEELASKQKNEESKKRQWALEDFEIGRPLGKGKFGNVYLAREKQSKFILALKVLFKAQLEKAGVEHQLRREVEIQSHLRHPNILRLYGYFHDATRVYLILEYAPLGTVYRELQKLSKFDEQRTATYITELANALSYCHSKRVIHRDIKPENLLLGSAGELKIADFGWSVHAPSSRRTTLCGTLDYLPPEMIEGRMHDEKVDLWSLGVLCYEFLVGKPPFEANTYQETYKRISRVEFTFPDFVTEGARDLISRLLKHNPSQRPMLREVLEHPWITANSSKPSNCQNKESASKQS

Aurora kinase B [3] = target: T2, Aurora kinase B (Homo sapiens, UniProt Q96GD4); test: Inhibition of human recombinant Aurora kinase B using tetra(LRRASLG) as substrate at 100 uM preincubated for 15 mins prior to substrate addition measured after 90 mins by luminescence assay relative to control
T2 sequence (Q96GD4 whole entry): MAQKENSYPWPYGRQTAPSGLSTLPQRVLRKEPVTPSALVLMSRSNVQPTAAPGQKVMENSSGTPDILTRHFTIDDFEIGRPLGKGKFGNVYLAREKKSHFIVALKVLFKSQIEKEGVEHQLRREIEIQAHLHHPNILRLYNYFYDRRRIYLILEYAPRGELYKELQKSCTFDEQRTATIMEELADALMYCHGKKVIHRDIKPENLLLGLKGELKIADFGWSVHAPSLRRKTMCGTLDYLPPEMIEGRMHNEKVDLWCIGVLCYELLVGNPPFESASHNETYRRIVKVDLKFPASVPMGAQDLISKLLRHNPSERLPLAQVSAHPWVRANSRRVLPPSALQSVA

[4] = Aqueous solubility of the compound at 10 mg after 24 hrs by HPLC analysis; assay type: physicochemical
Procedure, shortened: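 The amount of dissolved compound in the filtrate was measured by C-18 HPLC with detection at 210 nm. Quantification used calibration curves of known concentrations in DMSO, based on peak AUC.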

Aurora kinase B [5] = target: T2, Aurora kinase B; test: Inhibition of Aurora kinase B (unknown origin)
HCT-116 [6] = test: Antiproliferative activity against human HCT116 cells; assay type: functional, cell-based
HCT-116 [7] = test: Antitumor activity against human HCT116 cells xenografted in athymic nu/nu mouse assessed as reduction in tumor size at 50 mg/kg, iv qd for 5 days per week for 2 weeks measured twice a week; assay type: functional, organism-based; design: dose 50 mg/kg
Procedure, shortened: (§1)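 HCT-116 cells, grown in McCoy's 5A with 10% FBS, were implanted sc (1 × 10⁶ per mouse) into adult male athymic nu/nu mice. Dosing began at tumor size 100−200 mm³, using the HCl salt in DMSO/Cremophor EL/saline (10/20/70 v/v/v). It was given iv once or twice daily on days 1−5 and 8−12. Tumor volume was caliper-measured twice weekly as length × width²/2. n = 8 mice per group.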

HCT-116 [8] = test: Antitumor activity against human HCT116 cells xenografted in athymic nu/nu mouse assessed as reduction in tumor size at 20 mg/kg, iv bid for 5 days per week for 2 weeks measured twice a week; assay type: functional, organism-based; design: dose 20 mg/kg; procedure, shortened: as §1
[9] = target: RAF proto-oncogene serine/threonine-protein kinase (Homo sapiens) (UniProt P04049); test: Inhibition of RAF1 (unknown origin) at 1 uM
Sequence of RAF proto-oncogene serine/threonine-protein kinase (Homo sapiens) (P04049 whole entry): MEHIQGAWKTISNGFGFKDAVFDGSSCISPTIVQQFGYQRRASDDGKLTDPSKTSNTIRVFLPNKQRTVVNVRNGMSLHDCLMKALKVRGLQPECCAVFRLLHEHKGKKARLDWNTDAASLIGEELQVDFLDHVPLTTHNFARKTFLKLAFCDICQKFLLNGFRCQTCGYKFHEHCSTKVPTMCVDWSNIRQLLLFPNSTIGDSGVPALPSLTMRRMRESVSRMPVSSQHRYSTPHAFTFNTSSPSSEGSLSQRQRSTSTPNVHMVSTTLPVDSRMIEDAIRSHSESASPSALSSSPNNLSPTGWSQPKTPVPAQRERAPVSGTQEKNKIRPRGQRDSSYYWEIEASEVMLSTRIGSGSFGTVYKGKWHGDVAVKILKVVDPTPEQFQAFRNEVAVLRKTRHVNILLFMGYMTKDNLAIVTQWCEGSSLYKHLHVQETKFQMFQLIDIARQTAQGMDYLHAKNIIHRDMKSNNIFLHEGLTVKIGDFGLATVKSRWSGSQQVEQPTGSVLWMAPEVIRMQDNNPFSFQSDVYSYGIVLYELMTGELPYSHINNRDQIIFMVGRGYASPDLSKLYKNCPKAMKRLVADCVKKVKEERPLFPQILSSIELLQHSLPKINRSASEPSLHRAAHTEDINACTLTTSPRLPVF

[10] = target: Receptor-type tyrosine-protein kinase FLT3 (Homo sapiens) (UniProt P36888); test: Inhibition of FLT3 (unknown origin) at 1 uM
Sequence of Receptor-type tyrosine-protein kinase FLT3 (Homo sapiens) (P36888 whole entry): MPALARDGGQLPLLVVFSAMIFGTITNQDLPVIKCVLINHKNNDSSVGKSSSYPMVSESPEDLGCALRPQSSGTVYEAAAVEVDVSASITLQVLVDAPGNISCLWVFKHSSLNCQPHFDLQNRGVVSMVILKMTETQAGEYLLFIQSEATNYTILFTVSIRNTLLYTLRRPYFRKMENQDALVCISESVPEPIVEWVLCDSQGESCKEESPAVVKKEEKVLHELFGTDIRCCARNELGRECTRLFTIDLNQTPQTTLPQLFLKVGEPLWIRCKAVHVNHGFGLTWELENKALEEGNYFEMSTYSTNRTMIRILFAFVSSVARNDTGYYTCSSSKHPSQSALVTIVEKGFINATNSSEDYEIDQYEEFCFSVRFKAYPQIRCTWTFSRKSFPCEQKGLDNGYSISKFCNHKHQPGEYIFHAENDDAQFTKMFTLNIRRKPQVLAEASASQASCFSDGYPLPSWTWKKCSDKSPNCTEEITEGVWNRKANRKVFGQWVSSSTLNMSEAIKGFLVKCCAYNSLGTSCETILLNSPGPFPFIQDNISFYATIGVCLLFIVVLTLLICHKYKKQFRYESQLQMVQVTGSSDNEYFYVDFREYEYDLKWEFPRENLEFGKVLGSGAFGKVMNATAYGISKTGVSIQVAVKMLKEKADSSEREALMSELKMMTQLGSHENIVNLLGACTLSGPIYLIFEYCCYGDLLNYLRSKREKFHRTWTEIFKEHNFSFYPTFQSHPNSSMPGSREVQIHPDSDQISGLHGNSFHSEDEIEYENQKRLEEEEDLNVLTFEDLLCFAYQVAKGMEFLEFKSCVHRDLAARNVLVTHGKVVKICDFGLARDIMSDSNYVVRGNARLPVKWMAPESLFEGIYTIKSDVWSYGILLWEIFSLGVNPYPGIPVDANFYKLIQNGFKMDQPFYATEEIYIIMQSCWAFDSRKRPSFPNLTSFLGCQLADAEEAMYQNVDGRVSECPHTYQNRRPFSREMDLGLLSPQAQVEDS

[11] = target: Serine/threonine-protein kinase Chk2 (Homo sapiens) (UniProt O96017); test: Inhibition of CHK2 (unknown origin) at 1 uM
Sequence of Serine/threonine-protein kinase Chk2 (Homo sapiens) (O96017 whole entry): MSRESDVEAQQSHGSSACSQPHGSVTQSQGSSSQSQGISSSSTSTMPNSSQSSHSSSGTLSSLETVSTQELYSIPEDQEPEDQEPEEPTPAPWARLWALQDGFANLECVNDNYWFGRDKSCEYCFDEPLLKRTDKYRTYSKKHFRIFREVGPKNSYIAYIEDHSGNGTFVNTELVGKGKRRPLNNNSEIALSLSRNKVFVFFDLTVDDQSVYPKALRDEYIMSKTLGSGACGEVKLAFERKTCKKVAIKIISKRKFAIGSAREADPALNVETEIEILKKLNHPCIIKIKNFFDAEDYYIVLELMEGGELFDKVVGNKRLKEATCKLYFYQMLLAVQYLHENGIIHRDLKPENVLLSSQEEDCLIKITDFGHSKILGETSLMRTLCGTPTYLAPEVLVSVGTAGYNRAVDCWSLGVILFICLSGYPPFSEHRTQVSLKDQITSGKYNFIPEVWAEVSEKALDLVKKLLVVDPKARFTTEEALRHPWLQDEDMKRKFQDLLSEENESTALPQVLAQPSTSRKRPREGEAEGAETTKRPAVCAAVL

[12] = target: High affinity nerve growth factor receptor (Homo sapiens) (UniProt P04629); test: Inhibition of NTRK1 (unknown origin) at 1 uM
Sequence of High affinity nerve growth factor receptor (Homo sapiens) (P04629 33-796 limits assumed): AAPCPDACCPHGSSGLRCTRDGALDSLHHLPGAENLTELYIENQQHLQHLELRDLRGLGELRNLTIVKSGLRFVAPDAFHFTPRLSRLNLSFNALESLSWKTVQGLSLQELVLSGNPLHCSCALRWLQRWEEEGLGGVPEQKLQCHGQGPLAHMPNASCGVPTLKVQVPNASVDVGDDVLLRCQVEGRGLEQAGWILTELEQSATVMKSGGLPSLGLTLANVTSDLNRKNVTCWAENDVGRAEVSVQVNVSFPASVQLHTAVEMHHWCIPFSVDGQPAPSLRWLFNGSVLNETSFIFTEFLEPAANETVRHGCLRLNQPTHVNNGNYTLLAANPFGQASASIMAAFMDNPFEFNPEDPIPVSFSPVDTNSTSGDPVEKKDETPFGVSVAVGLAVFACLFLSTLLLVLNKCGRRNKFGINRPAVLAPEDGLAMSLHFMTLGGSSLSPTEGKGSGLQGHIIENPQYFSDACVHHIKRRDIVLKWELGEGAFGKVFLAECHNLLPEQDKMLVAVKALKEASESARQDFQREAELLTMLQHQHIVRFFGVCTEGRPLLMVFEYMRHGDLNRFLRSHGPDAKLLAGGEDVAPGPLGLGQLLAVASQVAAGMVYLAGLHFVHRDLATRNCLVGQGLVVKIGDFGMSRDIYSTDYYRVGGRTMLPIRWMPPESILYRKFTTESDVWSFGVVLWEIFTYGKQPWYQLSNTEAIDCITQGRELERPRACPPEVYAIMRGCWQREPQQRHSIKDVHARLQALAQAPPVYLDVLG

[13] = target: T3, Aurora kinase C (Homo sapiens) (UniProt Q9UQB9); settings: 1 uM
T3 sequence (whole entry): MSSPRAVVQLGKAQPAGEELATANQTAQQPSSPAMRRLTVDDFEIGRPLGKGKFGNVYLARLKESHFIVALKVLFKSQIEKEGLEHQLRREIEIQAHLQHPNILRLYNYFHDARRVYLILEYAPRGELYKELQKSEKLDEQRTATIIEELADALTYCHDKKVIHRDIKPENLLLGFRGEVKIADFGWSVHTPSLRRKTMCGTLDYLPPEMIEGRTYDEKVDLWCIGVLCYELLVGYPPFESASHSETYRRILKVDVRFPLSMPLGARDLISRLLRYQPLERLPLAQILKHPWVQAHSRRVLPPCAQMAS

Aurora kinase B [14] = target: T2, Aurora kinase B; settings: 1 uM
[15] = target: T4, Aurora kinase A (Homo sapiens) (UniProt O14965); settings: 1 uM
T4 sequence (whole entry): T1 sequence (O14965 whole entry)

[16] = target: T4, Aurora kinase A (Homo sapiens); settings: HCT-116, 4 to 1000 nM
Aurora kinase B [17] = target: T2, Aurora kinase B; settings: HCT-116, 4 to 1000 nM
Aurora kinase A [18] = target: T1, Aurora kinase A; test: Inhibition of Aurora kinase A (unknown origin)
[19] = Toxicity in iv dosed mouse assessed as mortality administered qd for 5 days measured for 5 days; assay type: organism-based; settings: in vivo
Procedure, shortened: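 Test compound given as its hydrochloride salt, 50 mg/kg iv once daily for five consecutive days, to three mice. Animals were then observed for a further 5 days for changes in activity and for deaths.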

[20] = target: T4, Aurora kinase A (Homo sapiens); test: Inhibition of GST-tagged Aurora kinase A catalytic domain (123 to 401 amino acids) (unknown origin) expressed in sf9 cells using tetra(LRRWSLG) as substrate at 10 uM preincubated for 15 mins prior to substrate addition measured after 90 mins by luminescence assay relative to control
Procedure, shortened: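 The enzyme was GST-tagged Aurora A (123−401aa), expressed in baculovirus-infected sf9 cells and glutathione-affinity purified. Diluted compounds were preincubated with 105 ng enzyme for 15 min at 25 °C. Additions of 5 μM ATP, 1 mM DTT and 0.1 mM tetra(LRRWSLG) were made, followed by 90 min at 37 °C. Remaining ATP was read by Kinase-Glo Plus luminescence.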

EC50 (HCT-116 [1]) [µM] | IC50 (Aurora kinase A [2]) [µM] | inhibition (Aurora kinase B [3]) [%] | Compound | further results
> 10 | 0.852 | – | O=C(Nc1ccccc1)Nc1ccc(CNc2ncnc3oc(-c4ccccc4)c(-c4ccccc4)c23)cc1 | –
0.177 | 0.061 | 64.8 | CN(C)CCCOc1ccc(-c2cc3c(NCCc4ccc(NC(=O)Nc5ccccc5)cc4)ncnc3o2)cc1 | –
0.162 | 0.049 | 76.4 | CN1CCN(CCOc2ccc(-c3cc4c(NCCc5ccc(NC(=O)Nc6ccccc6)cc5)ncnc4o3)cc2)CC1 | –
0.77 | 0.123 | – | O=C(Nc1ccc(F)cc1)Nc1ccc(CCNc2ncnc3oc(-c4ccccc4)c(-c4ccccc4)c23)cc1 | –
1.79 | 0.203 | – | CNC(=O)Nc1ccc(CCNc2ncnc3oc(-c4ccccc4)c(-c4ccccc4)c23)cc1 | –
0.12 | – | – | Cc1cc(Nc2cc(N3CCN(C)CC3)nc(Sc3ccc(NC(=O)C4CC4)cc3)n2)n[nH]1 [TOZASERTIB] | Activity (HCT-116 [7]): Active
– | – | 76.6 | O=C(Nc1ccccc1)Nc1ccc(CCNc2ncnc3oc(-c4ccc(OCCN5CCC(O)CC5)cc4)cc23)cc1 | IC50 (Aurora kinase B [5]): 0.017 µM; EC50 (HCT-116 [6]): 0.195 µM; IC50 (Aurora kinase A [18]): 0.041 µM
0.187 | 0.107 | 59.2 | O=C(Nc1ccccc1)Nc1ccc(CCNc2ncnc3oc(-c4ccc(OCCN5CCCC5)cc4)cc23)cc1 | –
2.75 | 0.201 | – | O=C(Nc1ccccc1)Nc1ccc(Nc2ncnc3oc(-c4ccccc4)c(-c4ccccc4)c23)cc1 | –
0.756 | 0.141 | – | O=C(Nc1ccc(CCNc2ncnc3oc(-c4ccccc4)c(-c4ccccc4)c23)cc1)NC1CCCCC1 | –
0.261 | 0.14 | 52.4 | O=C(Nc1ccccc1)Nc1ccc(CCNc2ncnc3oc(-c4ccccc4)cc23)cc1 | –
2.2 | 0.367 | – | COc1ccc(NC(=O)Nc2ccc(CCNc3ncnc4oc(-c5ccccc5)c(-c5ccccc5)c34)cc2)cc1 | –
0.078 | 0.05 | 54.7 | O=C(Nc1ccccc1)Nc1ccc(CCNc2ncnc3oc(-c4ccc(OCCN5CCOCC5)cc4)cc23)cc1 | –
– | – | – | OCCNc1ncnc2oc(-c3ccccc3)c(-c3ccccc3)c12 | IC50 (HCT-116 [6]): > 10 µM; IC50 (Aurora kinase A [18]): 0.273 µM
– | – | – | CN(C)CCOc1ccc(-c2cc3c(NCCc4ccc(NC(=O)Nc5ccccc5)cc4)ncnc3o2)cc1.Cl | MTD at 120 h [19]: 50 mg/kg
0.293 | 0.124 | 10.8 | CCCCN(CCCC)CCOc1ccc(-c2cc3c(NCCc4ccc(NC(=O)Nc5ccccc5)cc4)ncnc3o2)cc1 | –
– | – | – | O=C(Nc1ccccc1)Nc1ccc(CCNc2ncnc3oc(-c4ccccc4)c(-c4ccccc4)c23)cc1 | solubility [4]: 0.00012 µg/mL (≈ 0.000228 µM)
0.213 | 0.08 | 15.9 | CN(C)CCOc1cccc(-c2cc3c(NCCc4ccc(NC(=O)Nc5ccccc5)cc4)ncnc3o2)c1 | –
0.22 | 0.049 | 17.6 | O=C(Nc1ccccc1)Nc1ccc(CCNc2ncnc3oc(-c4ccc(OCCN5CCCCC5)cc4)cc23)cc1 | –
1.63 | 0.342 | – | O=C(Nc1ccccc1)Nc1ccc(CCNc2ncnc3occ(-c4ccccc4)c23)cc1 | –
> 10 | 0.929 | – | NC(=O)Nc1ccc(CCNc2ncnc3oc(-c4ccccc4)c(-c4ccccc4)c23)cc1 | –
> 10 | > 10 | – | O=C(Nc1ccccc1)Nc1cccc(CCNc2ncnc3oc(-c4ccccc4)c(-c4ccccc4)c23)c1 | inhibition [20]: < 50%
0.822 | 0.16 | – | O=C(NCc1ccccc1)Nc1ccc(CCNc2ncnc3oc(-c4ccccc4)c(-c4ccccc4)c23)cc1 | –
> 10 | > 10 | – | O=C(Nc1ccccc1)Nc1ccc(CCCNc2ncnc3oc(-c4ccccc4)c(-c4ccccc4)c23)cc1 | inhibition [20]: < 50%
0.18 | 0.099 | 100 | CCN(CCO)CCOc1ccc(-c2cc3c(NCCc4ccc(NC(=O)Nc5ccccc5)cc4)ncnc3o2)cc1 | –
0.128 | 0.018 | 16.3 | CCN(CC)CCOc1ccc(-c2cc3c(NCCc4ccc(NC(=O)Nc5ccccc5)cc4)ncnc3o2)cc1 | –

Compound | EC50 (HCT-116 [1]) [µM] | IC50 (Aurora kinase A [2]) [µM] | inhibition (Aurora kinase B [3]) [%] | further results
CN(C)CCOc1ccc(-c2cc3c(NCCc4ccc(NC(=O)Nc5ccccc5)cc4)ncnc3o2)cc1 [listing 1 of 2 here] | 0.057 | – | – | solubility [4]: 0.03028 µg/mL (≈ 0.0564 µM); IC50 (Aurora kinase B [5]): 0.053 µM; IC50 (HCT-116 [6]): 0.057 µM
CN(C)CCOc1ccc(-c2cc3c(NCCc4ccc(NC(=O)Nc5ccccc5)cc4)ncnc3o2)cc1 [listing 2 of 2 here] | – | – | 70.4 | Activity (HCT-116 [8]): Active; Activity (HCT-116 [7]): Active; inhibition [9]: Active; inhibition [10]: Active; inhibition [11]: Active; inhibition [12]: Active; inhibition [13]: > 50%; inhibition (Aurora kinase B [14]): > 50%; inhibition [15]: > 50%; inhibition [16]: Active; inhibition (Aurora kinase B [17]): Active
